Laboratory results as given in ChEMBL document CHEMBL1139503, “Varenicline: an alpha4beta2 nicotinic receptor partial agonist for smoking cessation” (J Med Chem, 2005).

Tests used:
[1] = target: Neuronal acetylcholine receptor subunit alpha-7 (Rattus norvegicus, UniProt Q05941); test: Inhibition of [125I]alpha-bungarotoxin binding to nicotinic acetylcholine receptor alpha-7 subunit in rat GH4C1 cells; format: cell-based, GH4-C1
Acetylcholine receptor = Acetylcholine receptor (Torpedo californica, UniProt P02710+P02712+P02714+P02718); test: Inhibition of [125I]alpha-bungarotoxin binding to nicotinic acetylcholine receptor alpha1 beta gamma delta of electroplax; format: protein-complex assay
Chain of Acetylcholine receptor (P02710 whole entry): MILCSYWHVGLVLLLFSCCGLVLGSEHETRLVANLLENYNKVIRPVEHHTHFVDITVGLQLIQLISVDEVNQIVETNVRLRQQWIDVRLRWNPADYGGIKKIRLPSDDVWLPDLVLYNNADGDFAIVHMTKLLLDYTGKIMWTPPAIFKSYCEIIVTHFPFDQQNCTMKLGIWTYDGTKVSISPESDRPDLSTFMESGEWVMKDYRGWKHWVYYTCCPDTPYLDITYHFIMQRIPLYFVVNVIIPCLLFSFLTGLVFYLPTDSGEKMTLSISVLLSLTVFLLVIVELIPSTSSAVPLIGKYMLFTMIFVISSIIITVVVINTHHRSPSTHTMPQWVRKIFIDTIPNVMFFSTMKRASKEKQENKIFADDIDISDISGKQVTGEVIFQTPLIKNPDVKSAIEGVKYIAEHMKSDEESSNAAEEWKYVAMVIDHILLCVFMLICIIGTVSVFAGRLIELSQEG
Chain of Acetylcholine receptor (P02712 whole entry): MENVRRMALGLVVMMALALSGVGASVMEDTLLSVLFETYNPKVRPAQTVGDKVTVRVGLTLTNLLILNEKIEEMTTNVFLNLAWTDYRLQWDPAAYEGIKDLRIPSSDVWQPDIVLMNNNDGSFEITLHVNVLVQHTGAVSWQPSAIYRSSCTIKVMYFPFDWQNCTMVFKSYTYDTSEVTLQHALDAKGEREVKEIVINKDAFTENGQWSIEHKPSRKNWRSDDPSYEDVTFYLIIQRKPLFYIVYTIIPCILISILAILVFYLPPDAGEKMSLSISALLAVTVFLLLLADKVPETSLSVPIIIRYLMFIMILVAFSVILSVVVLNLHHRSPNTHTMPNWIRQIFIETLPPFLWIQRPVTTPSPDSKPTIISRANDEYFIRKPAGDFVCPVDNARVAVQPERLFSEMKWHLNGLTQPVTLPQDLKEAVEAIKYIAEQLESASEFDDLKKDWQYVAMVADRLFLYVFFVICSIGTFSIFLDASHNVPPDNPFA
Chain of Acetylcholine receptor (P02718 whole entry): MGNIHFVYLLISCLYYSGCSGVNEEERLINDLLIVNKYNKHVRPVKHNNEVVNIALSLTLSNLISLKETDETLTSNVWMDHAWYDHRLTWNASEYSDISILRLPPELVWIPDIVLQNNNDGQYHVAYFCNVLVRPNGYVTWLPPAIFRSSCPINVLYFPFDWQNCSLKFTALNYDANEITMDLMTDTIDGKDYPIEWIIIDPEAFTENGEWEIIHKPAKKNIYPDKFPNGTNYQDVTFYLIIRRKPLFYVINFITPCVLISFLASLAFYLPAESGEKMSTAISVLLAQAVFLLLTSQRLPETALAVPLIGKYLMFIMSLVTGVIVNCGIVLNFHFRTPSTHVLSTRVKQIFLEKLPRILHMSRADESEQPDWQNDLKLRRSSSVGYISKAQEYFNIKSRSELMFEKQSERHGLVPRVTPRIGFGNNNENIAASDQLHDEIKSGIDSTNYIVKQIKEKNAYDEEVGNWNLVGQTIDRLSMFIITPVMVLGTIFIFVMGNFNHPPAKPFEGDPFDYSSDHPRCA
Chain of Acetylcholine receptor (P02714 whole entry): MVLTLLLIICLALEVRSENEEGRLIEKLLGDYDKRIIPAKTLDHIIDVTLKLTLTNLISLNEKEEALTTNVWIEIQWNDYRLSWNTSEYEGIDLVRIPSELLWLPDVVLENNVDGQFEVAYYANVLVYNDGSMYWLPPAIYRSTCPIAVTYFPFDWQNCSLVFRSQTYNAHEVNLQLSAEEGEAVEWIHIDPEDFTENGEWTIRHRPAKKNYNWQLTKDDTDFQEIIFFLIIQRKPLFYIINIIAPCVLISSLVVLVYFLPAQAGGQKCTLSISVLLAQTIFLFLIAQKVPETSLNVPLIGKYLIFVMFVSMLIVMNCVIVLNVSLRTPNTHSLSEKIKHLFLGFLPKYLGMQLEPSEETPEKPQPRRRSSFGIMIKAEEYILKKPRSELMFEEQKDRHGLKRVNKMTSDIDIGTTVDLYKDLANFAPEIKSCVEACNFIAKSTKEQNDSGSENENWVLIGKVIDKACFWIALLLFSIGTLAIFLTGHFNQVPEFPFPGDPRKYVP
Procedure, shortened: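 Competition binding with [125I]-α-bungarotoxin on electroplax membranes; N = 3 determinations.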

[2] = target: T1, Neuronal acetylcholine receptor; alpha4/beta2 (Homo sapiens) (UniProt P17787+P43681); test: Percent antagonist activity against 10 uM nicotine at human nicotinic acetylcholine receptor alpha4-beta2 at 10 uM; format: functional
[3] = target: T1, Neuronal acetylcholine receptor; alpha4/beta2 (Homo sapiens); test: Percent agonist activity relative to 10 uM (-)-nicotine at human nicotinic acetylcholine receptor alpha4-beta2 at 10 uM; format: functional
Procedure, shortened: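 Electrophysiology in Xenopus oocytes expressing human α4β2 nAChR. Compound applied alone at 10 µM. Current compared with the response to 10 µM (-)-nicotine (chosen over EC50 level to limit desensitization) and expressed as percent; N = 3, SEM ≤10%.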

[4] = target: Neuronal acetylcholine receptor; alpha3/beta4 (Homo sapiens, UniProt P30926+P32297); test: Inhibition of [3H]epibatidine binding to nicotinic acetylcholine receptor alpha3-beta4 of human IMR32 cells; format: cell-based, IMR-32
Chain of Neuronal acetylcholine receptor; alpha3/beta4 (P30926 whole entry): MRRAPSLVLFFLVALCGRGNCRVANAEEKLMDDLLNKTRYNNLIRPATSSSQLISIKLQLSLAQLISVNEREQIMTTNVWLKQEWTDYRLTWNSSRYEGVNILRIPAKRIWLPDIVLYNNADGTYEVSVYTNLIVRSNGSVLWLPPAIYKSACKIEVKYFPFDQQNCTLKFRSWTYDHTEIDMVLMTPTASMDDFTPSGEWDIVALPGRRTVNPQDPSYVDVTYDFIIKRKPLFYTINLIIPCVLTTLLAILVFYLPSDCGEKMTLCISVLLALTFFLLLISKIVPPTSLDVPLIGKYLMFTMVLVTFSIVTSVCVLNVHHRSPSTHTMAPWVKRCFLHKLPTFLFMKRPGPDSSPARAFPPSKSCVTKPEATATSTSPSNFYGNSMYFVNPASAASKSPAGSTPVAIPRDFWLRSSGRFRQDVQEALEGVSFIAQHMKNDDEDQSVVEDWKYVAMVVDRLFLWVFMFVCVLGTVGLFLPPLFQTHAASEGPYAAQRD
Chain of Neuronal acetylcholine receptor; alpha3/beta4 (P32297 whole entry): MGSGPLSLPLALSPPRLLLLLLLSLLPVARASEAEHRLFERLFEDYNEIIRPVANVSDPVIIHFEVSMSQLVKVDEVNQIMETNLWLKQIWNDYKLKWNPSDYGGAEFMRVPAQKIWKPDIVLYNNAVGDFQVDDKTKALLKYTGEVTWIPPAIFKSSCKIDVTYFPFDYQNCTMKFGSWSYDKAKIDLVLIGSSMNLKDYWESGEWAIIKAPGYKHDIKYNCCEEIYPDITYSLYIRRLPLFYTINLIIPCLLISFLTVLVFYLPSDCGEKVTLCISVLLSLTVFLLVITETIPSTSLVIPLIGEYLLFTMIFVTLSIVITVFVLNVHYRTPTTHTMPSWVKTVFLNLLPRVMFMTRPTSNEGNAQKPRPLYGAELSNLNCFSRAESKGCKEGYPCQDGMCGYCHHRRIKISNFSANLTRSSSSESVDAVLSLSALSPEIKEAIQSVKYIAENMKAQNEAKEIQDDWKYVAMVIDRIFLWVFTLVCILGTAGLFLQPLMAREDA
Procedure, shortened: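 Displacement of [3H]-epibatidine from IMR32 cell preparations; N = 3 determinations.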

[5] = target: Neuronal acetylcholine receptor; alpha4/beta2 (Rattus norvegicus, UniProt P09483+P12390); test: Inhibition of [3H]nicotine binding to nicotinic acetylcholine receptor alpha4-beta2 of rat cortex
Chain of Neuronal acetylcholine receptor; alpha4/beta2 (P09483 whole entry): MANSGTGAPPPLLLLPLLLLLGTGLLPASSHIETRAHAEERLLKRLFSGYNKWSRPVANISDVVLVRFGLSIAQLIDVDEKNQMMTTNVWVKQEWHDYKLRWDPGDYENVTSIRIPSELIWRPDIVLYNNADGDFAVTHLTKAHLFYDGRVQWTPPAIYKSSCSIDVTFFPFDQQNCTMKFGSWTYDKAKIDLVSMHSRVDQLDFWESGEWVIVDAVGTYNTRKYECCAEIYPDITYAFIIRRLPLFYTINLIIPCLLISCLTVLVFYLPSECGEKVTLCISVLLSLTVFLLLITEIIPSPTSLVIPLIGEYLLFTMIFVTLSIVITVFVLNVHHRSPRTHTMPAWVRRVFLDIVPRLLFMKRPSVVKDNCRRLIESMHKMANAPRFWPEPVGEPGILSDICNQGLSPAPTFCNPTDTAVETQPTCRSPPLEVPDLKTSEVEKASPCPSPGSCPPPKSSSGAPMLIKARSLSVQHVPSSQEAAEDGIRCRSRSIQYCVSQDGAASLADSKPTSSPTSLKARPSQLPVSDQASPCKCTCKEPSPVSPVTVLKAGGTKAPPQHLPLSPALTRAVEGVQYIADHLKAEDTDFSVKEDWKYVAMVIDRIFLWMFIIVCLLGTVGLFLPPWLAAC
Chain of Neuronal acetylcholine receptor; alpha4/beta2 (P12390 whole entry): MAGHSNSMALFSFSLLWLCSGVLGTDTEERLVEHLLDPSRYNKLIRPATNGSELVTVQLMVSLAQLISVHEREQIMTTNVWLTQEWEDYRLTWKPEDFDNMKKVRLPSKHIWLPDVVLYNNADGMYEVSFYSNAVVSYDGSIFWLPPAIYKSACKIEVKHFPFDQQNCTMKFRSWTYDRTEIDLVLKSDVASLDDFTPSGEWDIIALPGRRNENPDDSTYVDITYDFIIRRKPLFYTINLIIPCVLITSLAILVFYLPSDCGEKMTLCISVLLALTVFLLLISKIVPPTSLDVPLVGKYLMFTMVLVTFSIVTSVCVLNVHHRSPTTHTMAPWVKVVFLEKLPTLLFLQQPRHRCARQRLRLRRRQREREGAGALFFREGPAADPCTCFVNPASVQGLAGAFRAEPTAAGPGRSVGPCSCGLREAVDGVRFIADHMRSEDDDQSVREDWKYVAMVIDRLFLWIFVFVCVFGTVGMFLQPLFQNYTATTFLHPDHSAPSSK
Procedure, shortened: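 Radioligand displacement in rat cortex tissue; N = 3 determinations.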

Chain of Neuronal acetylcholine receptor subunit alpha-7 (Q05941 whole entry): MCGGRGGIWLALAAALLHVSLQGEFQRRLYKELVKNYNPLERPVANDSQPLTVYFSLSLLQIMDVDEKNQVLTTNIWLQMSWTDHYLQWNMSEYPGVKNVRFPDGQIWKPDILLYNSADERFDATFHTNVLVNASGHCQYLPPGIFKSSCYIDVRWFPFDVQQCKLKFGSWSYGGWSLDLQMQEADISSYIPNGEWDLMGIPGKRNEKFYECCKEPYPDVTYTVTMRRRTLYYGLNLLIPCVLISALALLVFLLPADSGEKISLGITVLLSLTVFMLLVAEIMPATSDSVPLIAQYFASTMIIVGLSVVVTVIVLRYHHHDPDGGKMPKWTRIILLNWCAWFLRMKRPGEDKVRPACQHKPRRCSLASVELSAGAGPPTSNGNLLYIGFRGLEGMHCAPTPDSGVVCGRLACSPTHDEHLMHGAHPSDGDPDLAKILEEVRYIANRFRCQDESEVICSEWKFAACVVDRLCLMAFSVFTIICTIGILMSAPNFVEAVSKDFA

SMILES | Ki [1] | Ki (Acetylcholine receptor) | inhibition [2] | Response [3] | Ki [4] | Ki [5]
c1ccc2c(c1)C1CNCC2C1 | > 5000 nM | 370 nM | 35% | 0% | 2850 nM | 20 nM
c1cnc2cc3c(cc2n1)[C@@H]1CNC[C@H]3C1 | 322 nM | 3540 nM | 34% | 68% |  | 0.06 nM
O=[N+]([O-])c1ccc2c(c1)C1CNCC2C1 (racemic) | 7340 nM | 690 nM | 20% | 65% | 210 nM | 0.75 nM
O=c1cccc2n1C[C@@H]1CNC[C@H]2C1 (single isomer, unassigned) [CYTISINICLINE] | 4200 nM | 250 nM | 30% | 56% | 840 nM | 0.17 nM
CN1CCC[C@H]1c1cccnc1 [NICOTINE] |  | 6270 nM |  | 100% |  | 
